The values below come from PubChem BioAssay AID623917 (The Scripps Research Institute Molecular Screening Center, 2012).

Active and inactive are the calls of the source.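 How the source made its calls: active means E. coli viability under 80% of the solvent control at every tested dose; inactive means viability of 80% or more at every tested dose.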

The subject of this experiment is E. coli V66 viability, colony formation, Hfr cross. The experiment is described as follows: E. coli V66 viability loss, concentration series, dose response, cytotoxicity control for AddAB inhibitor project, colony formation, Hfr recombination (AID 623917). The settings on record: stronger effect = lower value. The method, boiled down: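 system = E. coli V66 recipient cells | medium = LB broth during compound exposure | compound dosing = five doses, 0.03–100 µM | incubation = 1 h growth with compound, 1.5 h overall | signal = CFU counting on non-selective plates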
Consider `O=C(Nc1ncccn1)c1ccc([N+](=O)[O-])o1`, for which the viability was 100% (inactive).
Next, `CCn1cc(C(=O)O)c(=O)c2cc(F)c(N3CCN(C(=S)Nc4cccc(C(F)(F)F)c4)CC3)cc21`: 12%; `CCn1cc(C(=O)O)c(=O)c2cnc(N3CCN(C(=S)Nc4ccccc4C(F)(F)F)CC3)nc21`: 90% (inactive).
On to `CCn1cc(C(=O)O)c(=O)c2cnc(N3CCN(C(=S)Nc4cccc(C(F)(F)F)c4)CC3)nc21`, for which the viability is 100% (inactive).
As to `C=CCn1c(Sc2ncc([N+](=O)[O-])s2)n[nH]c1=O`, the viability is 90% (inactive).
As for `CC1CCc2c(sc(NC(=O)c3ccc([N+](=O)[O-])o3)c2C#N)C1` (stereo not drawn), the figure is 90% (inactive); as for `O=C(NCc1cccnc1)c1ccc([N+](=O)[O-])o1`, 100% (inactive); as for `CCn1cc(C(=O)O)c(=O)c2cnc(N3CCNCC3)nc21`, 90% (inactive).
